Active and inactive are the calls of the source. The calls are words filed in the database; no cut-off is given here.
Test system: HEK293
Experiment: Selectivity index, ratio of Ki for human recombinant CB1 receptor expressed in HEK293 cell membranes to Ki for human recombinant CB2 receptor expressed in HEK293 cell membranes
Assay type: cell-based
Conditions: not given
CCOC(=O)/C=C/c1cc(C(=O)NC2CCCCCC2)c(=O)n(Cc2ccc(F)cc2)c1 gave a Ratio Ki of 1.8. With CC1CCC(NC(=O)c2cccn(Cc3ccccc3)c2=O)CC1 (stereo not drawn) the Ratio Ki was 7.3. CC1CCC(NC(=O)c2cccn(Cc3ccc(F)cc3)c2=O)CC1 (stereo not drawn) gave a Ratio Ki of 14.6. For CC1CCC(NC(=O)c2cccnc2OCc2ccc(F)cc2)CC1 (stereo not drawn), the Ratio Ki was 11. Compound O=C(NC1CCCCCC1)c1cccn(Cc2ccc(I)cc2)c1=O has a Ratio Ki of 6.8. COc1ccc(-c2cc(C(=O)NC3CCCCCC3)c(=O)n(Cc3ccc(F)cc3)c2)cc1 showed a Ratio Ki of 63. For CCCCn1cccc(C(=O)NC2CCC(C)CC2)c1=O (stereo not drawn), the Ratio Ki was 15.6. CC1CCC(NC(=O)c2cccnc2OCc2ccccc2)CC1 (stereo not drawn) gave a Ratio Ki of 5.2. O=C(NC1CCCCCC1)c1cccn(Cc2ccccc2)c1=O gave a Ratio Ki of 7. O=C(NC1CCCCCC1)c1cc(/C=C/c2ccccc2)cn(Cc2ccc(F)cc2)c1=O gave a Ratio Ki of 3. O=C(NC1CCCCCC1)c1cc(-c2ccccc2)cn(Cc2ccc(F)cc2)c1=O showed a Ratio Ki of 29. With O=C(NC1CCCCCC1)c1cccn(Cc2cccc(I)c2)c1=O the Ratio Ki was 4.6. O=C(NC1CCCCCC1)c1cc(-c2ccc(F)cc2)cn(Cc2ccc(F)cc2)c1=O showed a Ratio Ki of 8.6. Compound O=C(NC1CCCCCC1)c1cc(-c2ccc(F)cc2)cn(CCN2CCOCC2)c1=O has a Ratio Ki of 43.4. O=C(NC1CCCCCC1)c1cccn(Cc2ccc(F)cc2)c1=O showed a Ratio Ki of 5.5. Compound CCCCn1cc(Br)cc(C(=O)NC2CCCCCC2)c1=O has a Ratio Ki of 4.5. O=C(NC1CCCCCC1)c1cccn(Cc2ccc(Cl)cc2)c1=O gave a Ratio Ki of 13.1. Compound O=C(NC1CCCCCC1)c1cc(Br)cn(CCN2CCOCC2)c1=O has a Ratio Ki of 3.7. In the case of O=C(NC1CCCCCC1)c1cc(Br)cn(Cc2ccc(F)cc2)c1=O, the Ratio Ki is reported as 4. O=C(NC1CCCCCC1)c1cccnc1OCc1ccccc1 showed a Ratio Ki of 4.

Molecular target: T1, Cannabinoid receptor 2 (Homo sapiens, UniProt P34972)
T1 sequence (P34972 whole entry): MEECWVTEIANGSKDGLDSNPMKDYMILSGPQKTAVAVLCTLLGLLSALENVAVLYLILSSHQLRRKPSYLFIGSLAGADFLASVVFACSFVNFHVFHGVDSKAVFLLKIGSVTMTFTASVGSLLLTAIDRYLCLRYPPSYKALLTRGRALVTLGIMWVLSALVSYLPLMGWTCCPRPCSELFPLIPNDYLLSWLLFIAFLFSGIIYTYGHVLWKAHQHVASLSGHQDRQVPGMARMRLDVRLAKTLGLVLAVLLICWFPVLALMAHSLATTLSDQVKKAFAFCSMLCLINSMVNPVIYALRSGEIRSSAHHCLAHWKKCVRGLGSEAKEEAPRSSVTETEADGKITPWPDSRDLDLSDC
Experiment: Inverse agonist activity at human CB2 receptor expressed in CHO membranes by [35S]GTPgammaS binding assay
Assay type: functional, cell membranes
Conditions: not given
Method in brief: (§1)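 [35S]GTPgammaS binding in membranes from hCB2-transfected CHO cells; stimulation or inhibition of constitutive activity measured from dose-response curves. Mock-transfected cell membranes as control. Three independent experiments in duplicate.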
O=C(NC1CCCCCC1)c1cc(-c2ccccc2)cn(Cc2ccc(F)cc2)c1=O showed an IC50 of 1.58 nM.

Molecular target: Cannabinoid receptor 1 (Homo sapiens, UniProt P21554)
Sequence (P21554 whole entry): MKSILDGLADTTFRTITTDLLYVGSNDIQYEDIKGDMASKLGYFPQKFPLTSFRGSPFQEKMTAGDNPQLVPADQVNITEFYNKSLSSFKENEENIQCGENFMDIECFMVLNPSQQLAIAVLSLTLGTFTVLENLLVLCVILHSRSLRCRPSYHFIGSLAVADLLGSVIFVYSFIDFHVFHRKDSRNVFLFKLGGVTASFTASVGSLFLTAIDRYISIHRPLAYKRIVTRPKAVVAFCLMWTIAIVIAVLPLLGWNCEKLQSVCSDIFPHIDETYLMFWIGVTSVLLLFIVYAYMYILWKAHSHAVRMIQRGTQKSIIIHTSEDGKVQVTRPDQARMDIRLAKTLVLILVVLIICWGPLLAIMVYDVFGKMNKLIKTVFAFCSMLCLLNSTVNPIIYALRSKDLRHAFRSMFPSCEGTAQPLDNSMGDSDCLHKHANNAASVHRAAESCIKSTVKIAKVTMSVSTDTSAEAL
Experiment: Displacement of [3H]CP55,940 from human recombinant CB1 receptor expressed in HEK293 cell membranes after 90 mins
Conditions: not given
Work on CCOC(=O)/C=C/c1cc(C(=O)NC2CCCCCC2)c(=O)n(Cc2ccc(F)cc2)c1 yielded a Ki of 24.8 nM. With CC1CCC(NC(=O)c2cccn(Cc3ccccc3)c2=O)CC1 (stereo not drawn) the Ki was 386 nM. CC1CCC(NC(=O)c2cccn(Cc3ccc(F)cc3)c2=O)CC1 (stereo not drawn) showed a Ki of 70 nM. With CCOC(=O)CCCn1cccc(C(=O)NC2CCCCCC2)c1=O the Ki was > 10000 nM. Compound CC1CCC(NC(=O)c2cccnc2OCc2ccc(F)cc2)CC1 (stereo not drawn) has a Ki of 884 nM. For O=C(NC1CCCCCC1)c1cccn(Cc2ccc(I)cc2)c1=O, the Ki was 1270 nM. COc1ccc(-c2cc(C(=O)NC3CCCCCC3)c(=O)n(Cc3ccc(F)cc3)c2)cc1 gave a Ki of 63 nM. CCCCn1cccc(C(=O)NC2CCC(C)CC2)c1=O (stereo not drawn) showed a Ki of 1620 nM. Work on CC1CCC(NC(=O)c2cccnc2OCc2ccccc2)CC1 (stereo not drawn) yielded a Ki of 3090 nM. For CC1CCC(NC(=O)c2cccn(CCO)c2=O)CC1 (stereo not drawn), the Ki was > 10000 nM. In the case of O=C(NC1CCCCCC1)c1cccn(Cc2ccccc2)c1=O, the Ki is reported as 56 nM. With CCCCOc1ncc(Br)cc1C(=O)NC1CCCCCC1 the Ki was > 10000 nM. In the case of CCCn1cccc(C(=O)NC2CCC(C)CC2)c1=O (stereo not drawn), the Ki is reported as > 10000 nM. Work on O=C(NC1CCCCCC1)c1cc(/C=C/c2ccccc2)cn(Cc2ccc(F)cc2)c1=O yielded a Ki of 24 nM. For O=C(NC1CCCCCC1)c1cc(-c2ccccc2)cn(Cc2ccc(F)cc2)c1=O, the Ki was 35 nM. O=C(NC1CCCCCC1)c1cccn(Cc2cccc(I)c2)c1=O showed a Ki of 1830 nM. O=C(NC1CCCCCC1)c1cc(-c2ccc(F)cc2)cn(Cc2ccc(F)cc2)c1=O gave a Ki of 24 nM. With O=C(NC1CCCCCC1)c1cc(-c2ccc(F)cc2)cn(CCN2CCOCC2)c1=O the Ki was 2730 nM. CCCCn1cc(Br)cc(C(=O)NC2CCCCCC2)c1=O gave a Ki of 23 nM. Work on O=C(NC1CCCCCC1)c1cccn(Cc2ccc(Cl)cc2)c1=O yielded a Ki of 55 nM. Compound O=C(NC1CCCCCC1)c1cc(Br)cn(CCN2CCOCC2)c1=O has a Ki of 243 nM. For O=C(O)CCCn1cccc(C(=O)NC2CCCCCC2)c1=O, the Ki was > 10000 nM. With CC1CCC(NC(=O)c2cccn(CCCO)c2=O)CC1 (stereo not drawn) the Ki was > 10000 nM. In the case of O=C(NC1CCCCCC1)c1cc(Br)cn(Cc2ccc(F)cc2)c1=O, the Ki is reported as 8.8 nM. O=C(NC1CCCCCC1)c1cccnc1OCc1ccccc1 gave a Ki of 1920 nM.

Molecular target: T1, Cannabinoid receptor 2
Experiment: Competitive antagonist activity at human CB2 receptor expressed in CHO membranes assessed as inhibition of HU-210-induced [35S]GTPgammaS binding
Assay type: functional, cell membranes
Conditions: read-out: pA2 (converted)
Method in brief: (§2)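 [35S]GTPgammaS binding in hCB2-CHO membranes; test compound against HU210 (1 nM for single-point reversal; full HU210 dose-responses for competitive analysis, pA2 derived). Three independent experiments in duplicate.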
COc1ccc(-c2cc(C(=O)NC3CCCCCC3)c(=O)n(Cc3ccc(F)cc3)c2)cc1 gave a Kb of 100 nM.

Molecular target: Cannabinoid receptor 1 (Rattus norvegicus) (UniProt P20272)
Sequence (P20272 whole entry): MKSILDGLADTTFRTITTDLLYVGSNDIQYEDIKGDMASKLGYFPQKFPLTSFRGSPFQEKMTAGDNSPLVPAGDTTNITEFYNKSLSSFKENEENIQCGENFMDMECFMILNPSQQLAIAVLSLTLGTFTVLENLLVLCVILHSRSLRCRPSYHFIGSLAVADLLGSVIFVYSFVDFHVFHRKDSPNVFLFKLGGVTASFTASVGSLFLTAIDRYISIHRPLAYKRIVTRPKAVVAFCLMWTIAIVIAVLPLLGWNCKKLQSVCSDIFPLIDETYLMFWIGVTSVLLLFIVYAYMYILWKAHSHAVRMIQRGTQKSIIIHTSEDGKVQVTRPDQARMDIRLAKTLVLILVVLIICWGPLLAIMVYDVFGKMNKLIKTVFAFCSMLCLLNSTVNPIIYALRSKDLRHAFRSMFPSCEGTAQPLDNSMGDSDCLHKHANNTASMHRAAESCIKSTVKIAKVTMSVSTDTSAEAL
Experiment: Agonist activity at CB1 receptor in rat cerebellar membranes at <10 uM by [35S]GTPgammaS binding assay
Assay type: functional, cell membranes
Conditions: Cerebellum, Membrane
Method in brief: (§3)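 [35S]GTPgammaS binding in rat cerebellar membranes as CB1R-mediated G protein activity; compounds tested for stimulation or antagonism. Three independent experiments in duplicate.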
With COc1ccc(-c2cc(C(=O)NC3CCCCCC3)c(=O)n(Cc3ccc(F)cc3)c2)cc1 the Activity was “inactive”. In the case of O=C(NC1CCCCCC1)c1cc(-c2ccccc2)cn(Cc2ccc(F)cc2)c1=O, the Activity is reported as “inactive”.

Molecular target: Cannabinoid receptor 1 (Rattus norvegicus) (UniProt P20272)
Experiment: Antagonist activity at CB1 receptor in rat cerebellar membranes at <10 uM by [35S]GTPgammaS binding assay
Assay type: functional, cell membranes
Conditions: Cerebellum, Membrane
Method in brief: as §3
With COc1ccc(-c2cc(C(=O)NC3CCCCCC3)c(=O)n(Cc3ccc(F)cc3)c2)cc1 the Activity was “inactive”. For O=C(NC1CCCCCC1)c1cc(-c2ccccc2)cn(Cc2ccc(F)cc2)c1=O, the Activity was “inactive”.

Molecular target: Cannabinoid receptor 1 (Rattus norvegicus, UniProt P20272)
Sequence (P20272 whole entry): as above
Experiment: Agonist activity at CB1 receptor in rat cerebellar membranes by [35S]GTPgammaS binding assay
Assay type: functional, cell membranes, Cerebellum, Membrane
Conditions: not given
Method in brief: as §3
O=C(NC1CCCCCC1)c1cccn(Cc2ccc(F)cc2)c1=O showed an EC50 of 1580 nM.

Molecular target: T1, Cannabinoid receptor 2
Experiment: Agonist activity at human CB2 receptor expressed in CHO membranes by [35S]GTPgammaS binding assay
Assay type: functional, cell membranes
Conditions: not given
Method in brief: as §1
In the case of COc1ccc(-c2cc(C(=O)NC3CCCCCC3)c(=O)n(Cc3ccc(F)cc3)c2)cc1, the Activity is reported as “inactive”. In the case of O=C(NC1CCCCCC1)c1cccn(Cc2ccc(F)cc2)c1=O, the EC50 is reported as 6.31 nM.

Molecular target: T1, Cannabinoid receptor 2
Experiment: Displacement of [3H]CP55,940 from human recombinant CB2 receptor expressed in HEK293 cell membranes after 90 mins
Conditions: not given
CCOC(=O)/C=C/c1cc(C(=O)NC2CCCCCC2)c(=O)n(Cc2ccc(F)cc2)c1 showed a Ki of 13.7 nM. For CC1CCC(NC(=O)c2cccn(Cc3ccccc3)c2=O)CC1 (stereo not drawn), the Ki was 53 nM. Compound CC1CCC(NC(=O)c2cccn(Cc3ccc(F)cc3)c2=O)CC1 (stereo not drawn) has a Ki of 4.8 nM. Work on CCOC(=O)CCCn1cccc(C(=O)NC2CCCCCC2)c1=O yielded a Ki of 1830 nM. Compound CC1CCC(NC(=O)c2cccnc2OCc2ccc(F)cc2)CC1 (stereo not drawn) has a Ki of 80 nM. O=C(NC1CCCCCC1)c1cccn(Cc2ccc(I)cc2)c1=O showed a Ki of 187 nM. In the case of COc1ccc(-c2cc(C(=O)NC3CCCCCC3)c(=O)n(Cc3ccc(F)cc3)c2)cc1, the Ki is reported as 1 nM. CCCCn1cccc(C(=O)NC2CCC(C)CC2)c1=O (stereo not drawn) showed a Ki of 104 nM. For CC1CCC(NC(=O)c2cccnc2OCc2ccccc2)CC1 (stereo not drawn), the Ki was 594 nM. In the case of CC1CCC(NC(=O)c2cccn(CCO)c2=O)CC1 (stereo not drawn), the Ki is reported as > 10000 nM. For O=C(NC1CCCCCC1)c1cccn(Cc2ccccc2)c1=O, the Ki was 8 nM. CCCCOc1ncc(Br)cc1C(=O)NC1CCCCCC1 showed a Ki of 396 nM. Work on CCCn1cccc(C(=O)NC2CCC(C)CC2)c1=O (stereo not drawn) yielded a Ki of 583 nM. Work on O=C(NC1CCCCCC1)c1cc(/C=C/c2ccccc2)cn(Cc2ccc(F)cc2)c1=O yielded a Ki of 7.9 nM. With O=C(NC1CCCCCC1)c1cc(-c2ccccc2)cn(Cc2ccc(F)cc2)c1=O the Ki was 1.2 nM. Work on O=C(NC1CCCCCC1)c1cccn(Cc2cccc(I)c2)c1=O yielded a Ki of 397 nM. In the case of O=C(NC1CCCCCC1)c1cc(-c2ccc(F)cc2)cn(Cc2ccc(F)cc2)c1=O, the Ki is reported as 2.8 nM. Work on O=C(NC1CCCCCC1)c1cc(-c2ccc(F)cc2)cn(CCN2CCOCC2)c1=O yielded a Ki of 63 nM. For CCCCn1cc(Br)cc(C(=O)NC2CCCCCC2)c1=O, the Ki was 5.1 nM. For O=C(NC1CCCCCC1)c1cccn(Cc2ccc(Cl)cc2)c1=O, the Ki was 4.2 nM. Compound O=C(NC1CCCCCC1)c1cc(Br)cn(CCN2CCOCC2)c1=O has a Ki of 65 nM. For O=C(O)CCCn1cccc(C(=O)NC2CCCCCC2)c1=O, the Ki was > 10000 nM. With CC1CCC(NC(=O)c2cccn(CCCO)c2=O)CC1 (stereo not drawn) the Ki was > 10000 nM. For O=C(NC1CCCCCC1)c1cc(Br)cn(Cc2ccc(F)cc2)c1=O, the Ki was 2.2 nM. With O=C(NC1CCCCCC1)c1cccnc1OCc1ccccc1 the Ki was 481 nM.

Molecular target: T1, Cannabinoid receptor 2
Experiment: Partial inverse agonist activity at human CB2 receptor expressed in CHO membranes by [35S]GTPgammaS binding assay relative to basal control
Assay type: functional, cell membranes
Conditions: not given
Method in brief: as §1
With COc1ccc(-c2cc(C(=O)NC3CCCCCC3)c(=O)n(Cc3ccc(F)cc3)c2)cc1 the Activity was 88%.

Molecular target: T1, Cannabinoid receptor 2
Experiment: Neutral antagonist activity at human CB2 receptor expressed in CHO membranes by [35S]GTPgammaS binding assay in presence of SR144528
Assay type: functional, cell membranes
Conditions: not given
Method in brief: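 [35S]GTPgammaS binding in hCB2-CHO membranes; compound added against inverse agonist SR144528 at 3 nM to assess reversal of its response. Three independent experiments in duplicate.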
In the case of COc1ccc(-c2cc(C(=O)NC3CCCCCC3)c(=O)n(Cc3ccc(F)cc3)c2)cc1, the Activity is reported as “Active”.

Test system: not listed separately
Experiment: Selectivity ratio of EC50 for CB1 receptor in rat cerebellar membranes to EC50 for human CB2 receptor expressed in CHO membranes
Assay type: cell membranes
Conditions: not given
O=C(NC1CCCCCC1)c1cccn(Cc2ccc(F)cc2)c1=O gave a Ratio EC50 of 200.

Molecular target: T1, Cannabinoid receptor 2
Experiment: Antagonist activity at human CB2 receptor expressed in CHO membranes assessed as inhibition of HU-210-induced [35S]GTPgammaS binding
Assay type: functional, cell membranes
Conditions: not given
Method in brief: as §2
For COc1ccc(-c2cc(C(=O)NC3CCCCCC3)c(=O)n(Cc3ccc(F)cc3)c2)cc1, the inhibition was “Dose-dependent effect”.
